According to ChEMBL document CHEMBL5126625, “Discovery of AZD4831, a Mechanism-Based Irreversible Inhibitor of Myeloperoxidase, As a Potential Treatment for Heart Failure with Preserved Ejection Fraction” (J Med Chem, 2022):
In brackets after ≈: the same amount, converted by molar mass.

Experiments:
Thyroid peroxidase = target: T1, Thyroid peroxidase (Homo sapiens, UniProt P07202); assay: Inhibition of human recombinant TPO (1 to 839 residues) expressed in baculovirus-infected insect cells measured after 15 mins in presence of H2O2 by chemiluminescence assay
T1 sequence (P07202 whole entry): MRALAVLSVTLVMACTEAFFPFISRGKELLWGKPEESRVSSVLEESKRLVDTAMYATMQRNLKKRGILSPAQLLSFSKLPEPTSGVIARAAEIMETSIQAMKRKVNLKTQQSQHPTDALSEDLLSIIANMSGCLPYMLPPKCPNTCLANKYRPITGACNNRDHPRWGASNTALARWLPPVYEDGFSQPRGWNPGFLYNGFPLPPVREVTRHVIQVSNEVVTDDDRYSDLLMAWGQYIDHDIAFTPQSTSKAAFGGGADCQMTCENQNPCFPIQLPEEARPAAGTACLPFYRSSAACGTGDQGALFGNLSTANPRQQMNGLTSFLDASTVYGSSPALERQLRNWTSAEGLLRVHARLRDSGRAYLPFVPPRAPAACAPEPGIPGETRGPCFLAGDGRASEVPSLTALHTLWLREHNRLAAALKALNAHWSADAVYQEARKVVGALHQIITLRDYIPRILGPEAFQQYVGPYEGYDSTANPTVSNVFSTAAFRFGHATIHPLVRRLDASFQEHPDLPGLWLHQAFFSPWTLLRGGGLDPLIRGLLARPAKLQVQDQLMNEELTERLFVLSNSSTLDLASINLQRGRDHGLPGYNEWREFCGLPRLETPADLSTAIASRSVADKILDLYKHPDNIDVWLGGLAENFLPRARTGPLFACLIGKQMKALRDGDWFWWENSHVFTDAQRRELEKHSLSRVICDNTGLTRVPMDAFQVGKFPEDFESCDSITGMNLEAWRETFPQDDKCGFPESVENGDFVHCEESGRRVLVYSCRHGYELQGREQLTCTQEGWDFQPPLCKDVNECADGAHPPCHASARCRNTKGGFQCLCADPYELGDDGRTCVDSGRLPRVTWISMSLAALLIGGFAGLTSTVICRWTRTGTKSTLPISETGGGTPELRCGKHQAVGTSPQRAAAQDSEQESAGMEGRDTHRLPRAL
How it was run: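 IC50 determined against purified enzyme in an in vitro chemiluminescent assay.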

[1] = Lipophilicity, log D of the compound; settings: octanol/water
[2] = Apparent permeability of the compound across apical to basolateral side in human Caco-2 cells at 10 uM by LC-MS/MS analysis
physchem = settings: phosphate buffer, pH 7.4
Myeloperoxidase [3] = target: T2, Myeloperoxidase (Homo sapiens, UniProt P05164); assay: Inhibition of MPO (unknown origin) measured after 15 mins in presence of H2O2 by chemiluminescence assay
T2 sequence (P05164 whole entry): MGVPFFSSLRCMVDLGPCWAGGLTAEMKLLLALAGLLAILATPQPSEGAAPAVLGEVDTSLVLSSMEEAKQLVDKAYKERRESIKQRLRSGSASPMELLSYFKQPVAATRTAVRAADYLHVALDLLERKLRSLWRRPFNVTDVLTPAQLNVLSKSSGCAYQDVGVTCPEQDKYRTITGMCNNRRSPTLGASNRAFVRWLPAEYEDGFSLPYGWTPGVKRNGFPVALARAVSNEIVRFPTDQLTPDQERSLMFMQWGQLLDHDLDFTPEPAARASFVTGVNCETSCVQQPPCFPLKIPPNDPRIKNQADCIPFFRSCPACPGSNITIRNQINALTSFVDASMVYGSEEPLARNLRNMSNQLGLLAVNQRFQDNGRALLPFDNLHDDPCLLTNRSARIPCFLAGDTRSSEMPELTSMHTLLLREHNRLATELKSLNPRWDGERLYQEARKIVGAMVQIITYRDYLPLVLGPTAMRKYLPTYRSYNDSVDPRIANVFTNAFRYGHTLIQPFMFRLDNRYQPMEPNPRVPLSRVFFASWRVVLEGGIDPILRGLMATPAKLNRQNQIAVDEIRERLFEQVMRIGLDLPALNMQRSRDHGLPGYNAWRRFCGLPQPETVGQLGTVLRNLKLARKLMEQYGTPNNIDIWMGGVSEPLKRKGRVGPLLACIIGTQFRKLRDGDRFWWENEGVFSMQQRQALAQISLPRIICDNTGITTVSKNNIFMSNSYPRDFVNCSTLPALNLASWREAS

Myeloperoxidase [4] = target: T2, Myeloperoxidase; assay: Inhibition of MPO in human HL-60 cells measured after 15 mins in presence of H2O2 by chemiluminescence assay; type: cell-based
Myeloperoxidase [5] = target: T2, Myeloperoxidase; assay: Displacement of benzhydroxamic acid from native state MPO (unknown origin) by 1D NMR reporter assay
[6] = Drug uptake in human liver microsomes assessed as covalent binding at 10 uM incubated for 60 mins by LC/MS analysis; type: ADME, Microsome; settings: 1 h
How it was run: (§1)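 Human liver microsomes incubated with the [14C]-labelled compound to measure covalent binding to microsomal protein.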

[7] = Drug uptake in human liver microsomes assessed as covalent binding at 10 uM incubated for 60 mins in presence of NADPH by LC/MS analysis; type: ADME, Microsome; settings: 1 h; how it was run: as §1
[8] = Drug uptake in heat-inactivated human liver microsomes assessed as covalent binding at 10 uM incubated for 60 mins by LC/MS analysis; type: ADME, Microsome; settings: 1 h; how it was run: as §1
[9] = Drug uptake in human liver microsomes assessed as covalent binding at 10 uM incubated for 60 mins in presence of formaldehyde by LC/MS analysis; type: ADME, Microsome; settings: 1 h
How it was run: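 Covalent binding of the [14C]-labelled compound in human liver microsome incubations with 5 mM formaldehyde added.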

[10] = Drug uptake in human hepatocytes assessed as covalent binding measured per mg protein; type: ADME, cell-based, Hepatocyte
How it was run: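 [14C]-labelled compound incubated with human hepatocytes; covalently bound radioactivity expressed as pmol per mg protein.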

[11] = Oral bioavailability in Wistar Han rat measured up to 24 hrs by LC-MS/MS analysis; type: ADME, organism-based; settings: in vivo
[12] = Oral bioavailability in Beagle dog measured up to 24 hrs by LC-MS/MS analysis; type: ADME, organism-based, Canis lupus familiaris; settings: in vivo
[13] = target: Voltage-gated inwardly rectifying potassium channel KCNH2 (Homo sapiens, UniProt Q12809)
Chain of Voltage-gated inwardly rectifying potassium channel KCNH2 (Q12809 whole entry): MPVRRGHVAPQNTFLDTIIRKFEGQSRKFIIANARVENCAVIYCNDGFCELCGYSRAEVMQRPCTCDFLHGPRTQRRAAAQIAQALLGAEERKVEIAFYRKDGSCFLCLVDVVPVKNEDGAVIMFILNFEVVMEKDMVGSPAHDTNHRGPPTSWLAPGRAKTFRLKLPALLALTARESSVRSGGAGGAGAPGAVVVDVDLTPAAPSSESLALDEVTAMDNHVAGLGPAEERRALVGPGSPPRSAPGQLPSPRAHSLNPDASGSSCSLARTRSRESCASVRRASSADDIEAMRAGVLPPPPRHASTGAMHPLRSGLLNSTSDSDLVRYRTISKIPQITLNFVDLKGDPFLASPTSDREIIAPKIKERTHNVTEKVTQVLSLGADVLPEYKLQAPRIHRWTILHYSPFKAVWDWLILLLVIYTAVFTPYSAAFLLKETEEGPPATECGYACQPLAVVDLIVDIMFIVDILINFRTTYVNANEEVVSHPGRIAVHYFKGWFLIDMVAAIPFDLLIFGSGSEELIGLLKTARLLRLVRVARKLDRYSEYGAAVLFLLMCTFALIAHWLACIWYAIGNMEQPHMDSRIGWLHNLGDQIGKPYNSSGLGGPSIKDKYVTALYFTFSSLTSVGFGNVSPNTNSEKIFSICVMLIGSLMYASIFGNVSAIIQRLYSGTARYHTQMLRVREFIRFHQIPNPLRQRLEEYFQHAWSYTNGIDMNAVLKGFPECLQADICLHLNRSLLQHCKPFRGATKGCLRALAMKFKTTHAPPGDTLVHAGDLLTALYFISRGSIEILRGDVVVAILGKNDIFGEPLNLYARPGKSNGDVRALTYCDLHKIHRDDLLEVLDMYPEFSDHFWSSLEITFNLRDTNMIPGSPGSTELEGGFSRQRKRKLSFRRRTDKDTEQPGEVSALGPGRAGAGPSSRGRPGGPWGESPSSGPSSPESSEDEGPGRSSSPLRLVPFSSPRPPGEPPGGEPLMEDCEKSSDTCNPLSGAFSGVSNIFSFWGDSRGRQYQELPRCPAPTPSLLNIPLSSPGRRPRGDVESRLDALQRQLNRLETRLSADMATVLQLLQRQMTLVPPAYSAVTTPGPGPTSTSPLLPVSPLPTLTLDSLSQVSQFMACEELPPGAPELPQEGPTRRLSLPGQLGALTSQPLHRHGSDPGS

Cytochrome P450 3A4 = Cytochrome P450 3A4 (Homo sapiens, UniProt P08684)
Chain of Cytochrome P450 3A4 (P08684 whole entry): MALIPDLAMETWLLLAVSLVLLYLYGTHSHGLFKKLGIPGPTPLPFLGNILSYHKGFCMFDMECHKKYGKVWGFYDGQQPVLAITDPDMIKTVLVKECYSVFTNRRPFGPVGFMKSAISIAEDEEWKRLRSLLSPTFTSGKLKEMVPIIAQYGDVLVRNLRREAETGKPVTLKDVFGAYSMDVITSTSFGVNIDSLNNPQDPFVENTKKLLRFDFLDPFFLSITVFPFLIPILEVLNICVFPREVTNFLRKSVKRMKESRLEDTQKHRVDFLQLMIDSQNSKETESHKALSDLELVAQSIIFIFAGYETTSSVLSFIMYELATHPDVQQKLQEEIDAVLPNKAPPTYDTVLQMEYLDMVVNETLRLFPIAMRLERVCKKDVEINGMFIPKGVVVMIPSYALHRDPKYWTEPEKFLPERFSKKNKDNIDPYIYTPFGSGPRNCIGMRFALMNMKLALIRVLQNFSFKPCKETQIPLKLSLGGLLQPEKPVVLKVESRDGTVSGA

Cytochrome P450 2C9 = Cytochrome P450 2C9 (Homo sapiens, UniProt P11712); assay: Inhibition of human recombinant CYP2C9 using coumarin as substrate preincubated with enzyme for 10 mins followed by NADPH addition and measured after 20 to 50 mins by fluorescence based method
Chain of Cytochrome P450 2C9 (P11712 whole entry): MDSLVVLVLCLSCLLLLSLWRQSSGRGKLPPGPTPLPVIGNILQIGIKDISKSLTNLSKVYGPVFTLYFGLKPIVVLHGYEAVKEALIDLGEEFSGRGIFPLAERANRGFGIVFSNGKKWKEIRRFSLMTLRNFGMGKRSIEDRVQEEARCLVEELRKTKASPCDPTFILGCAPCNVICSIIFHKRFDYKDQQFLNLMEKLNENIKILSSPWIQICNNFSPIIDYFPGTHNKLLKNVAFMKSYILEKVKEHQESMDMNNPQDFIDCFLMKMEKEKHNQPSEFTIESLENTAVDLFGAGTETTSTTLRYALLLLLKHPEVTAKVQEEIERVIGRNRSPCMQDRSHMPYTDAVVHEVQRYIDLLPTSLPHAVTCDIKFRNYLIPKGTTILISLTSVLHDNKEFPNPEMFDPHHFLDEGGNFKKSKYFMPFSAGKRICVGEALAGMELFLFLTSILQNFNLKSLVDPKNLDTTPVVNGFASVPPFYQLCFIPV

Cytochrome P450 2D6 = Cytochrome P450 2D6 (Homo sapiens, UniProt P10635); assay: Inhibition of CYP2D6 (unknown origin) using coumarin as substrate preincubated with enzyme for 10 mins followed by NADPH addition and measured after 20 to 50 mins by fluorescence based method
Chain of Cytochrome P450 2D6 (P10635 whole entry): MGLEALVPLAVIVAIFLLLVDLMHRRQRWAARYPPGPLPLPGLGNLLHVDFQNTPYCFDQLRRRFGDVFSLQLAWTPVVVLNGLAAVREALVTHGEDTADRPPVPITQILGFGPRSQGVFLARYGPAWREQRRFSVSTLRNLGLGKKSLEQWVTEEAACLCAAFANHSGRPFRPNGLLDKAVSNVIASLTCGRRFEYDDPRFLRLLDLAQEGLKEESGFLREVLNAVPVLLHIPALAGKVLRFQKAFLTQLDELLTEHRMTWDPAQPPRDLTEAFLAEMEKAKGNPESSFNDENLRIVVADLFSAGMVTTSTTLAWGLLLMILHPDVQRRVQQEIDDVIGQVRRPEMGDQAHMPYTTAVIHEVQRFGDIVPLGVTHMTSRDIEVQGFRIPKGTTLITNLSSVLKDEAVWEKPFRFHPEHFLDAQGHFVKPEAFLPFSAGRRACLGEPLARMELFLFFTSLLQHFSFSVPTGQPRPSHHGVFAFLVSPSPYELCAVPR

Cytochrome P450 1A2 = target: T3, Cytochrome P450 1A2 (Homo sapiens, UniProt P05177); assay: Inhibition of human recombinant CYP1A2 using coumarin as substrate preincubated with enzyme for 10 mins followed by NADPH addition and measured after 20 to 50 mins by fluorescence based method
T3 sequence (P05177 whole entry): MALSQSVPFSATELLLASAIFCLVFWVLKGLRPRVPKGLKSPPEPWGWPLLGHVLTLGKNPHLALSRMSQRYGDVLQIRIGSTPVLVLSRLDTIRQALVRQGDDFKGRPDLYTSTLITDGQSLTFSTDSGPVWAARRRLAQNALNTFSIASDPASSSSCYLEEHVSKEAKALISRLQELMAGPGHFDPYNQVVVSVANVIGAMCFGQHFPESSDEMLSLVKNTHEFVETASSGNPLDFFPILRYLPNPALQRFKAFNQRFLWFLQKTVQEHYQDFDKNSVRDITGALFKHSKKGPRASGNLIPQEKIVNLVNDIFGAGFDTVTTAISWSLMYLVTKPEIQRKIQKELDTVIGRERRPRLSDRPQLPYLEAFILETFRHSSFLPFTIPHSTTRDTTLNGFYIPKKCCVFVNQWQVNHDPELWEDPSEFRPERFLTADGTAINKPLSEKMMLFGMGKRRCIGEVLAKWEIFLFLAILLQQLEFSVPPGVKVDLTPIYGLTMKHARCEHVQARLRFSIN

Cytochrome P450 2C19 = Cytochrome P450 2C19 (Homo sapiens, UniProt P33261); assay: Inhibition of human recombinant CYP2C19 using coumarin as substrate preincubated with enzyme for 10 mins followed by NADPH addition and measured after 20 to 50 mins by fluorescence based method
Chain of Cytochrome P450 2C19 (P33261 whole entry): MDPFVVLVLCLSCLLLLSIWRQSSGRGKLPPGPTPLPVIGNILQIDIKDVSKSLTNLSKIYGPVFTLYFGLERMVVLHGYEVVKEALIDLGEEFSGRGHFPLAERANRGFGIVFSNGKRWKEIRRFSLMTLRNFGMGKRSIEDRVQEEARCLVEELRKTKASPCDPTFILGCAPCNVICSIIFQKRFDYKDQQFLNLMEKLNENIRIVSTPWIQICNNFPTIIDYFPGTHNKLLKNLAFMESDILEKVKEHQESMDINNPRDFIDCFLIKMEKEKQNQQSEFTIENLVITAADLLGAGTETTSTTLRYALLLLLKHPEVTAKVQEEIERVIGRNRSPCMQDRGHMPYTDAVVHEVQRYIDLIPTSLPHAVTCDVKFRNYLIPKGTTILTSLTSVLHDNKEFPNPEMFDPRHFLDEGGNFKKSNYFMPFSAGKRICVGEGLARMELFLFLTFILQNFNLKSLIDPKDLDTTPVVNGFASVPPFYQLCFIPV

Structure (SMILES)	IC50 (Thyroid peroxidase) [nM]	logD [1]	Papp A→B at 10 µM [2] [×10⁻⁶ cm/s]	solubility thermodynamic at 18 h (physchem) [µM]	IC50 (Myeloperoxidase [3]) [nM]	IC50 (Myeloperoxidase [4]) [nM]	other results
C[C@H](N)c1cc(Cl)ccc1Cn1c(=S)[nH]c(=O)c2[nH]ccc21	1100	1.4	10	850 (≈ 285 µg/mL)			
O=c1[nH]c(=S)n(C[C@H]2CCCO2)c2nc[nH]c12	2400				279	29000	Kd (Myeloperoxidase [5]): 63100 nM
CN[C@H](C)c1cc(Cl)ccc1Cn1c(=S)[nH]c(=O)c2[nH]ccc21 (racemic)	1100	1.5	19	190 (≈ 66.3 µg/mL)	12.7	4600	
COc1ccc(Cl)cc1-c1cc(=O)[nH]c(=S)n1CC(N)=O [PF-06282999]	990						
O=c1[nH]c(=S)n(Cc2ccc(F)cc2)c2nc[nH]c12	590						
CC(C)NCc1ccccc1Cn1c(=S)[nH]c(=O)c2[nH]cnc21	4200	0.3	0.89	18 (≈ 5.93 µg/mL)	38.6	80000	
CC(C)NCc1ccccc1Cn1c(=S)[nH]c(=O)c2[nH]ccc21	8100	0.9	12	140 (≈ 46 µg/mL)	30.9	13000	
O=c1[nH]c(=S)n(Cc2ccccc2CN2CCC2)c2cc[nH]c12	1500	1	19	930 (≈ 304 µg/mL)	15.1	6600	
C[C@@H](N)c1cc(Cl)ccc1Cn1c(=S)[nH]c(=O)c2[nH]cnc21	770						
NCc1cc(Cl)ccc1Cn1c2cc[nH]c2c(=O)[nH][14c]1=S							Drug uptake [6]: Active; Drug uptake [7]: Active; Drug uptake [8]: Active; Drug uptake [9]: Active; Drug uptake [10]: 95 pmol
CNCc1c(Cl)cccc1Cn1c(=S)[nH]c(=O)c2[nH]ccc21	4200	1.3	19	150 (≈ 50.2 µg/mL)	39.3	9400	
CC(=O)NCc1cc(Cl)ccc1Cn1c(=S)[nH]c(=O)c2[nH]ccc21	1400	2	11	3.3 (≈ 1.2 µg/mL)	140	16000	
CNCc1ccc(Cl)cc1Cn1c(=S)[nH]c(=O)c2[nH]ccc21	1900	1.1	9.6	210 (≈ 70.3 µg/mL)	27.1	6100	
CNCc1cc(Cl)ccc1Cn1c(=S)[nH]c(=O)c2[nH]ccc21	2100	1.3	17	160 (≈ 53.6 µg/mL)	15.9	6600	bioavailability [11]: 60%; bioavailability [12]: 72%; IC50 [13]: 10000 nM; IC50 (Cytochrome P450 3A4): > 30000 nM
NCc1cc(Cl)ccc1Cn1c(=S)[nH]c(=O)c2[nH]ccc21	1300	1.2	6	42 (≈ 13.5 µg/mL)			IC50 (Cytochrome P450 2C9): > 30000 nM; IC50 (Cytochrome P450 2D6): > 30000 nM; IC50 (Cytochrome P450 1A2): > 30000 nM; IC50 (Cytochrome P450 2C19): > 30000 nM; bioavailability [11]: 68%; bioavailability [12]: 45%; IC50 [13]: > 40000 nM; IC50 (Cytochrome P450 3A4): 19000 nM
NC(c1ccccc1)c1ccccc1Cn1c(=S)[nH]c(=O)c2[nH]ccc21 (centres undefined)	1390	1.7	18	8.3 (≈ 3.01 µg/mL)			
